MIN6 prolif-1 = MIN6 beta-cell proliferation induction | MIN6 cells proliferation, ATPlite luminescence, 48 h; cells starved in 0.2% serum; 100% = growth in 10% serum | proliferation, % at 10 µM | 0.29% of 330,000 active;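 active = compounds whose signal lies at least 3.5 SD above the mean of all wells on their plate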;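 also: 0% = DMSO-treated cells in low-serum medium and 100% = 10% serum control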
MC4R ag barr = human MC4R agonism via beta-arrestin | AID 540308 | 0.98% of 360,000 active | activation, % at 8.9 µM | U2OS MC4R beta-arrestin complementation, luminescence; percent of melanotan II response, DMSO zero;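 active = activation above a per-plate cutoff, the mean activation of sample wells on that plate plus 3 SD, cut at about 8% in these data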
ANO1 block = mouse TMEM16A channel inhibition, primary screen; Q8BHY3; HEK293 TMEM16A/YFP iodide influx fluorescence, ionomycin; normalized B-score (activity score, 25-100; higher = stronger inhibition) at 10 µM; 1.2% of 310,000 active; AID 588511;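 active = ratio plate-corrected score three or more library SD toward inhibition, starting fluorescence score within five deviations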;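 also: score derived from kinetic fluorescence span divided by baseline fluorescence per well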
MC4R antag cAMP = human MC4R antagonism in cAMP assay; 0.48% of 360,000 active; MC4R-expressing cells, MTII-stimulated cAMP, LANCE TR-FRET; AID 540295; P32245; inhibition, % at 6.5 µM;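 active = inhibition above its plate's cutoff, the mean of tested wells on that plate plus 3 SD, cut at about 29% in these data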;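 also: 0% = Melanotan II alone and 100% = Melanotan II plus saturating MCL0020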
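Material: U2OS-MC4R stable cell line | Reagent: Melanotan II challenge after compound preincubation | Doses: One concentration, 6.5 µM nominal | Incubation: 30-min compound preincubation, 1-h Melanotan II challenge, 1-h detection, room temperature | Signal: TR-FRET cAMP assay | Replicates: One well per compound, no replicates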
ANO1 activ = activates or potentiates the mouse TMEM16A chloride channel | HEK293 TMEM16A/YFP-H148Q/I152L, iodide quench fluorescence; active compounds read low | B-score at 10 µM | Q8BHY3 | AID 623877 | 0.3% of 340,000 active;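 active = fluorescence-ratio B-score plate-corrected deviation score at least 3 library SD below zero, with starting fluorescence score within 5 deviations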;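 also: channel opened by trigger with iodide after compound preincubation; score built on the fluorescence ratio of max minus min over baseline; more negative score means more quench and so TMEM16A activation or potentiation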
m5-HT2A agonist = mouse HTR2A agonism via beta-arrestin recruitment; CHO-K1 mHTR2A beta-arrestin complementation, luminescence; percent of 30 µM serotonin response; activation, % at 7.6 µM; 0.66% of 360,000 active; AID 624169;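 active = activation above a run cutoff, the mean activation of all tested compounds plus 3 SD, cut at about 14% in these data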;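 also: 0% = plate median of compound wells and 100% = 30 µM serotonin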
Target sequence (P35363 whole entry, looked up): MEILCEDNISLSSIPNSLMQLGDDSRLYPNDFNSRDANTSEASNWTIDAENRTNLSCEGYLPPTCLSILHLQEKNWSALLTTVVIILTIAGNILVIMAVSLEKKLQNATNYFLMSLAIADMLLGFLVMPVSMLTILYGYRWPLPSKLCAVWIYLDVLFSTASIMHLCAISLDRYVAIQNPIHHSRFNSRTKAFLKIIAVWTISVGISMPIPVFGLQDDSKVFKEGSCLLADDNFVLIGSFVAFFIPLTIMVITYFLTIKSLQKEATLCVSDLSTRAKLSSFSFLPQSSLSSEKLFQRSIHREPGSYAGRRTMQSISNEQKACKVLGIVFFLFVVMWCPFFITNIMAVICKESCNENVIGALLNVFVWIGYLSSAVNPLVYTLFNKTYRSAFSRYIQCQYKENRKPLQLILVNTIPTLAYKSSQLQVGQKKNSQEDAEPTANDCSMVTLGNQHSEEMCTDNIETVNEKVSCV
MIN6 prolif-2 = confirmation of inducers of beta-cell replication in MIN6 cells; MIN6 beta-cell proliferation, ATPlite luminescence, 48 h; cells kept in 0.2% serum; scaled between 0.2% and 10% serum; AID 463095; 920 tested, under 10 active; shares compounds with MIN6 prolif-1; proliferation increase, % at 50 µM;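 active = proliferation increase above 40% at any of the four tested concentrations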
Starred values were filed as active, the others as inactive; i = inactive; . = not tested or not shown; ! = not active in a repeat. In the library only some 3.4% were active in any assay of this set; here they are far more common.

SMILES	MIN6 prolif-1	MC4R ag barr	ANO1 block	MC4R antag cAMP	ANO1 activ	m5-HT2A agonist	MIN6 prolif-2
CCCC(=O)N1CCC1(C)C(=O)Nc1cccc(OC(C)C)c1 (stereo unspecified)	.	-2	.	-5	.	13	.
COc1ccccc1N1CCN(C(=O)CCC(=O)Nc2nnc(C(C)C)s2)CC1	2	-2	i	17	i	7	.
Cc1ccc(S(=O)(=O)NC2=NCN(CCOC(=O)c3ccc([N+](=O)[O-])cc3)CN2)cc1	8.4*	2	i	-5	i	2	0
COc1ccc(-c2nnc(SCC(=O)N3CCOCC3)o2)cc1OC	8.5*	0	i	19	i	-3	2
CCN(c1ccccc1)S(=O)(=O)c1ccc(Cl)c(NC(=O)CN(C)Cc2cccc(F)c2)c1	.	-4	.	9	i	1	.
CC(C)c1nc2oc3c(NCc4ccccn4)ncnc3c2c2c1COC(C)(C)C2	7.4*	-2	i	-6	i	-5	0
COc1cc(/C=N/NC(=O)CN(Cc2ccccc2)S(=O)(=O)c2ccc3c(c2)OCCO3)ccc1O	0.0*	0	i	6	i	-5	-5
N#Cc1cccc(NC(=O)COC(=O)c2cc(S(=O)(=O)Nc3ccccc3Cl)ccc2O)c1	-6	-1	.	14	i	3	.
COC(=O)c1sccc1NC(=O)c1c(Cl)cnn1C	9.0*	1	i	-12	i	-5	1
CC1CCCCN1C(=O)COC(=O)c1cc([N+](=O)[O-])ccc1N (stereo unspecified)	15*	-1	i	23	i	-2	1
Clc1ccc(-c2nnc(CNC3CC3)o2)cc1	9.5*	0	i	14	i	4	-3
COc1ccc(Br)cc1C(=O)Nc1ccc(Cc2ccncc2)cc1	-4	2	i	0	i	-7	.
COc1cccc(C(=O)Nc2ccc3c(c2)C(=O)NC3=O)c1	9.1*	-2	i	6	i	2	0
CCC(Cc1ccccc1)NC(=O)Cn1cccc1C(=O)c1ccccc1 (stereo unspecified)	16*	0	i	10	i	-2	-6
CC(NC(=O)CN1CCCC1)C12CC3CC(CC(C3)C1)C2 (stereo unspecified)	-6	-1	i	-2	i	-3	.
COc1ccc(C2CC(c3cccc(OC)c3)n3nc(N)nc3N2)cc1 (stereo unspecified)	9.1*	2	i	6	i	2	2
N#CCCCCn1ccc(NC(=O)c2ccc(Cl)cc2O)n1	0	-1	i	-1	i	-4	.
O=C(c1ccc(S(=O)(=O)c2ccccc2)cc1)N1CCc2ccccc2C1	0	-2	i	3	i	0	.
CCC(=O)N1CCc2cc(S(=O)(=O)CCC(=O)Nc3cccc(F)c3)ccc21	8.9*	-2	i	12	i	0	-5
CCc1nn(C(CC)C(=O)NCc2cccc(OC)c2OC)c(=O)c2cc3occc3n12 (stereo unspecified)	14*	-2	i	13	i	0	-6
Cc1cc2c(cc1S(=O)(=O)N1CCN(c3ccccc3)CC1)OCCN2C	-5	1	i	-15	i	-7	.
CC(C)(Oc1ccc(Cl)cc1)C(=O)Nc1c2c(nn1C(C)(C)C)CS(=O)(=O)C2	15*	0	i	4	i	2	3
Cc1ccc(CC(=O)OC(C)C(=O)NC2CCCCC2C)cc1C (stereo unspecified)	10	1	.	7	i	3	.
O=C(NC1CCSc2ccccc21)c1ccc(F)cc1 (stereo unspecified)	-3	2	i	-1	i	-1	.
CC(=O)c1cccc(NC(=O)Nc2cccnc2)c1	7.9*	-2	i	2	i	-1	5
SMILES	MIN6 prolif-1	MC4R ag barr	ANO1 block	MC4R antag cAMP	ANO1 activ	m5-HT2A agonist	MIN6 prolif-2
O=C1COc2ccc(C(=O)COC(=O)Cc3ccc(Cl)cc3)cc2N1	0	0	i	17	i	1	.
COc1cc(S(=O)(=O)NC2CCCCC2C)ccc1-n1cnnn1 (stereo unspecified)	7.6*	-3	i	-1	i	0	-4
O=C(COC(=O)c1cccc(-n2cnnn2)c1)c1ccc(F)c(F)c1	.	-2	.	2	.	2	.
Cc1cccc(NC(=S)N(CCc2nc3cc(C)c(C)cc3[nH]2)Cc2cccnc2)c1	4.8*	3	i	5	i	1	-1
Cc1cc2cc(C)c(NCCNC(=O)c3ccccc3)nc2cc1C	-6	-1	i	2	i	-2	.
COCCNC(=O)C1C(=O)Nc2ccccc2C(=O)N1Cc1ccccc1 (stereo unspecified)	.	.	.	.	.	2	.
CN1OC[C@@H]2CN(Cc3cc(Cl)cc(Cl)c3)[C@H](c3cccc(-c4ccccc4)c3)C[C@@H]21	.	-2	.	9	.	1	.
C/C(=N\NC(=O)c1ccccn1)C12CC3CC(CC(C3)C1)C2	6.6*	1	i	-7	i	-4	-5
CCCc1nc2ccc(C)cn2c1Cc1cccc(Cl)c1	.	.	.	.	.	-2	.
O=C1CN(S(=O)(=O)c2ccccc2)c2ccccc2N1	13*	2	i	-6	i	10	-1
CCOC(=O)/C(C(=Nc1ccccc1)Nc1ccccc1)=C(\C)O	7.0*	-1	i	7	i	4	-5
N#CC(=Nc1cccc(F)c1)C1=C(O)c2ccccc2C1=O	.	.	.	.	.	-4	.
COc1ccccc1COC(=O)C(NC(=O)c1ccc(C)cc1)C(C)C (stereo unspecified)	-4	-3	.	6	i	-2	.
CCN(CC)S(=O)(=O)c1ccc(N2CCOCC2)c(NC(=O)c2c3c(nc4ccccc24)CCC3)c1	7.6*	1	i	13	i	8	-1
CCNS(=O)(=O)c1ccc(NC(=O)c2cccnc2)cc1	11*	4	i	-1	i	1	-2
COC(=O)c1cn(CCOc2ccccc2F)c2ccccc12	-3	4	i	-4	i	0	.
Cc1ccc(-n2nnnc2CNC(=O)C2CC(=O)N(c3ccc(F)cc3)C2)cc1C (stereo unspecified)	12*	-1	i	3	i	6	1
Cc1ccccc1CC1(CO)CCCN(C(=O)c2cccc(Cl)c2)C1 (stereo unspecified)	-5	1	i	-3	i	3	.

Screens: PubChem, several laboratories
